Experimental data published in ChEMBL document CHEMBL3271979, “Inhibition of solid tumors by nitrosoureas. 1. Lewis lung carcinoma” (1977).
Active and inactive are the calls of the source. The calls are words filed in the database; no cut-off is given here.

Experiments:
[1] = Antitumor activity against mouse advanced Lewis lung carcinoma allografted in ip dosed BDF1 mouse assessed as increase in host lifespan administered as single dose on day 6 or 7 post-tumor implantation; type: functional
Method in brief: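 Advanced Lewis lung model: about 40 mg fragments implanted sc by trocar into BDF1 mice, and mice with tumors of about 400 mg (day 6-7) selected. Tumor weight from calipers, w = ab²/2. Agent given as one ip dose in distilled water or physiological saline. Nontumor-bearing mice received matching doses as toxicity controls.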

Mus musculus [2] = assay: Antitumor activity against mouse advanced Lewis lung carcinoma allografted in BDF1 mouse assessed as disease cure at 11 mg/kg, ip administered as single dose on 7th day post-tumor implantation measured for 80 days post-drug treatment; type: functional, organism-based; design: dose 11 mg/kg
Method in brief: (§1)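 BDF1 mice (C57Blk/6 × DBA/2) implanted sc by trocar with Lewis lung tumor fragments of about 40 mg, taken only from bacteriologically sterile donor tumors. Mice bearing tumors of about 400 mg (day 6-7) were selected. Each received a single ip dose on day 7, at or below the LD10 in normal mice. Groups were of 10 mice. Tumor weight was taken from calipers as w = ab²/2, measured at least twice weekly. Matched non-tumor mice served as toxicity controls.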

Mus musculus [3] = assay: Antitumor activity against mouse advanced Lewis lung carcinoma allografted in ip dosed BDF1 mouse assessed as complete regression of established tumor administered as single dose on day 6 or 7 post-tumor implantation; type: functional, organism-based; method in brief: as §1
Mus musculus [4] = assay: Antitumor activity against mouse advanced Lewis lung carcinoma allografted in ip dosed BDF1 mouse assessed as disease cure administered as single dose on day 6 or 7 post-tumor implantation; type: functional, organism-based; method in brief: as §1
[5] = Antitumor activity against mouse advanced Lewis lung carcinoma allografted in BDF1 mouse assessed as increase in host life span at 11 mg/kg, ip administered as single dose on 7th day post-tumor implantation; type: functional; conditions: route intraperitoneal
Method in brief: (§2)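 BDF1 mice (C57Blk/6 × DBA/2) implanted sc by trocar with about 40 mg Lewis lung tumor fragments from bacteriologically sterile donors. Advanced-disease groups held tumors of about 400 mg by day 6-7, sized by caliper (w = ab²/2). Single ip injection on day 7, in water or saline vehicle, at or below the LD10 in normal mice. Tumors measured at least twice weekly.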

[6] = Antitumor activity against mouse advanced Lewis lung carcinoma allografted in BDF1 mouse assessed as increase in host life span at 40 mg/kg, ip administered as single dose on 7th day post-tumor implantation; type: functional; conditions: route intraperitoneal; method in brief: as §2
Mus musculus [7] = assay: Antitumor activity against mouse advanced Lewis lung carcinoma allografted in BDF1 mouse assessed as disease cure at 40 mg/kg, ip administered as single dose on 7th day post-tumor implantation measured for 80 days post-drug treatment; type: functional, organism-based; design: dose 40 mg/kg; method in brief: as §2
[8] = Antitumor activity against mouse advanced Lewis lung carcinoma allografted in BDF1 mouse assessed as increase in host life span at 50 mg/kg, ip administered as single dose on 7th day post-tumor implantation; type: functional; conditions: route intraperitoneal; method in brief: as §2
Mus musculus [9] = assay: Antitumor activity against mouse advanced Lewis lung carcinoma allografted in BDF1 mouse assessed as disease cure at 50 mg/kg, ip administered as single dose on 7th day post-tumor implantation measured for 80 days post-drug treatment; type: functional, organism-based; design: dose 50 mg/kg; method in brief: as §2
[10] = Antitumor activity against mouse early Lewis lung carcinoma allografted in BDF1 mouse assessed as increase in host life span at 13 mg/kg, ip administered as single dose on 1 or 2 days post-tumor implantation; type: functional; conditions: route intraperitoneal
Method in brief: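 Early disease: BDF1 mice carrying sc trocar implants of about 40 mg Lewis lung fragments. One ip dose given on day 1 or 2 after implant, in distilled water or saline, at ≤0.5 ml. Endpoints were % increase in life-span of dying animals and delay in days for the primary tumor to reach 1 g. Untreated controls served as reference.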

Mus musculus [11] = assay: Antitumor activity against mouse advanced Lewis lung carcinoma allografted in BDF1 mouse assessed as disease cure at 30 mg/kg, ip administered as single dose on 7th day post-tumor implantation measured for 80 days post-drug treatment; type: functional, organism-based; design: dose 30 mg/kg; method in brief: as §1
[12] = Antitumor activity against mouse early Lewis lung carcinoma allografted in BDF1 mouse assessed as time delay in tumor growth at 13 mg/kg, ip administered as single dose on 1 or 2 days post-tumor implantation; type: functional; conditions: route intraperitoneal
Method in brief: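 Sc trocar implants of about 40 mg Lewis lung fragments in BDF1 mice. A single ip injection was given on day 1 or 2, in water or physiological saline, at ≤0.5 ml. Tumor size came from caliper length and width as w = ab²/2, measured at least twice weekly. Growth delay is the extra days taken to reach 1 g, compared with untreated controls.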

[13] = Ratio of ED50 for antitumor activity against mouse L1210 cells allografted in ip dosed mouse to LD10 for mouse
[14] = Antitumor activity against mouse early Lewis lung carcinoma allografted in BDF1 mouse assessed as increase in host life span at 20 mg/kg, ip administered as single dose on 1 or 2 days post-tumor implantation; type: functional; conditions: route intraperitoneal
Method in brief: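 BDF1 mice (C57Blk/6 × DBA/2) implanted sc by trocar with ~40 mg Lewis lung tumor fragments from bacteriologically sterile donor tumors. Single ip dose on day 1 or 2, as a solution or suspension in water (CMC or gum acacia) or saline (HPC or Tween 80). Read-out is […]. Same-dose toxicity controls were run in nontumor-bearing mice.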

[15] = Antitumor activity against mouse advanced Lewis lung carcinoma allografted in BDF1 mouse assessed as increase in host life span at 30 mg/kg, ip administered as single dose on 7th day post-tumor implantation; type: functional; conditions: route intraperitoneal; method in brief: as §2
Mus musculus [16] = assay: Antitumor activity against mouse advanced Lewis lung carcinoma allografted in BDF1 mouse assessed as disease cure at 20 mg/kg, ip administered as single dose on 7th day post-tumor implantation measured for 80 days post-drug treatment; type: functional, organism-based; design: dose 20 mg/kg; method in brief: as §1
[17] = Antitumor activity against mouse advanced Lewis lung carcinoma allografted in BDF1 mouse assessed as increase in host life span at 20 mg/kg, ip administered as single dose on 7th day post-tumor implantation; type: functional; conditions: route intraperitoneal; method in brief: as §2
[18] = Antitumor activity against mouse early Lewis lung carcinoma allografted in ip dosed BDF1 mouse assessed as disease cure administered as single dose on 1 or 2 days post-tumor implantation measured for 80 days post-drug treatment; type: functional
Method in brief: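 BDF1 mice implanted sc by trocar with ~40 mg Lewis lung fragments from sterile donor tumors. A single ip dose was given on day 1 or 2 after implant, in water or saline vehicle. Cures were scored in animals observed for at least 80 days after treatment. Drug-toxicity controls were matched non-tumor-bearing mice monitored for body weight and deaths.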

Mus musculus [19] = assay: Antitumor activity against mouse advanced Lewis lung carcinoma allografted in BDF1 mouse assessed as disease cure at 62 mg/kg, ip administered as single dose on 7th day post-tumor implantation measured for 80 days post-drug treatment; type: functional, organism-based; design: dose 62 mg/kg; method in brief: as §2
Mus musculus [20] = assay: Antitumor activity against mouse advanced Lewis lung carcinoma allografted in BDF1 mouse assessed as complete regression of established tumor at 62 mg/kg, ip administered as single dose on 7th day post-tumor implantation; type: functional, organism-based; design: dose 62 mg/kg; method in brief: as §2
[21] = Antitumor activity against mouse advanced Lewis lung carcinoma allografted in BDF1 mouse assessed as increase in host life span at 93 mg/kg, ip administered as single dose on 7th day post-tumor implantation; type: functional; conditions: route intraperitoneal; method in brief: as §2
[22] = Antitumor activity against mouse advanced Lewis lung carcinoma allografted in BDF1 mouse assessed as increase in host life span at 62 mg/kg, ip administered as single dose on 7th day post-tumor implantation; type: functional; conditions: route intraperitoneal; method in brief: as §2
Mus musculus [23] = assay: Antitumor activity against mouse advanced Lewis lung carcinoma allografted in BDF1 mouse assessed as complete regression of established tumor at 93 mg/kg, ip administered as single dose on 7th day post-tumor implantation; type: functional, organism-based; design: dose 93 mg/kg; method in brief: as §2
Mus musculus [24] = assay: Antitumor activity against mouse advanced Lewis lung carcinoma allografted in BDF1 mouse assessed as disease cure at 93 mg/kg, ip administered as single dose on 7th day post-tumor implantation measured for 80 days post-drug treatment; type: functional, organism-based; design: dose 93 mg/kg; method in brief: as §2
[25] = Antitumor activity against mouse advanced Lewis lung carcinoma allografted in BDF1 mouse assessed as increase in host life span at 9 mg/kg, ip administered as single dose on 7th day post-tumor implantation; type: functional; conditions: route intraperitoneal; method in brief: as §2
Mus musculus [26] = assay: Antitumor activity against mouse advanced Lewis lung carcinoma allografted in BDF1 mouse assessed as complete regression of established tumor at 9 mg/kg, ip administered as single dose on 7th day post-tumor implantation; type: functional, organism-based; design: dose 9 mg/kg; method in brief: as §1
Mus musculus [27] = assay: Antitumor activity against mouse advanced Lewis lung carcinoma allografted in BDF1 mouse assessed as disease cure at 9 mg/kg, ip administered as single dose on 7th day post-tumor implantation measured for 80 days post-drug treatment; type: functional, organism-based; design: dose 9 mg/kg; method in brief: as §1

O=NN(CCCl)C(=O)NC1CCS(=O)(=O)CC1
ILS [1]: >25%
Activity (Mus musculus [2]): inactive
inhibition (Mus musculus [3]): inactive
Activity (Mus musculus [4]): inactive
ILS at 11 mg/kg [5]: 27%

O=NN(CCCl)C(=O)NC1CCCCC1 [LOMUSTINE]
ILS at 40 mg/kg [6]: 31%
Activity (Mus musculus [7]): inactive
ILS at 50 mg/kg [8]: 15%
inhibition (Mus musculus [3]): Active
Activity (Mus musculus [4]): inactive
Activity (Mus musculus [9]): inactive

O=NN(CCCl)C(=O)N[C@H]1CC[C@@H](C(=O)O)CC1
ILS at 13 mg/kg [10]: 35%
Activity (Mus musculus [11]): inactive
Time [12]: 23 days
Ratio [13]: 0.6
inhibition (Mus musculus [3]): Active
Activity (Mus musculus [4]): inactive
ILS at 20 mg/kg [14]: 0%
ILS at 30 mg/kg [15]: 79%
Activity (Mus musculus [16]): inactive
ILS at 20 mg/kg [17]: 90%
Activity [18]: >50%

Cc1ccc(S(=O)(=O)NC(=O)N(CCCl)N=O)cc1
Activity (Mus musculus [19]): inactive
inhibition (Mus musculus [20]): inactive
ILS [1]: >25%
ILS at 93 mg/kg [21]: 28%
ILS at 62 mg/kg [22]: 28%
inhibition (Mus musculus [23]): inactive
Activity (Mus musculus [24]): inactive
inhibition (Mus musculus [3]): inactive
Activity (Mus musculus [4]): inactive

O=NN(CCF)C(=O)NC1CC2CCC1C2 (centres undefined)
ILS at 9 mg/kg [25]: 40%
inhibition (Mus musculus [26]): inactive
Activity (Mus musculus [27]): inactive
